Molecules are shown by their SMILES. Where a SMILES comes first, the peptide text is derived from it. [ ]: non-standard residue; d: D form. The star is where a group is joined. Propanoyl(3-(4-Cl-Ph)) = O=C(CCc1ccc(Cl)cc1)*; Desaminotyrosyl = O=C(CCc1ccc(O)cc1)*; X1 = O=C(Cc1ccc(O)cc1)*

The assay is filed under the species Rattus norvegicus. The assay can be described thus: In vitro antagonistic potency against release of luteinizing hormone (LH) from cultured rat pituitary cells. It counts as functional. The following applies: Pituitary gland cell, read-out: pA2 (converted). The gist of the method: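 Cultured rat pituitary cells, agonist-stimulated LH release. pA2 is the negative log of the antagonist concentration that makes a 2-fold higher agonist concentration necessary to release LH. Compounds tested as TFA salts.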
As to `CCNC(=O)[C@@H]1CCCN1C(=O)[C@H](CCCN=C(N)N)NC(=O)[C@H](CC(C)C)NC(=O)[C@@H](Cc1c[nH]c2ccccc12)NC(=O)[C@H](Cc1ccc(O)cc1)NC(=O)[C@H](CO)N(C)C(=O)[C@@H](Cc1c[nH]c2ccccc12)NC(=O)CCc1ccc(F)cc1`, the Kb is 0.115 nM. As for `CCNC(=O)[C@@H]1CCCN1C(=O)[C@H](CCCN=C(N)N)NC(=O)[C@H](CC(C)C)NC(=O)[C@@H](Cc1c[nH]c2ccccc12)NC(=O)[C@H](Cc1ccc(O)cc1)N(C)C(=O)[C@H](CO)NC(=O)[C@@H](Cc1cccc2ccccc12)NC(=O)CCc1ccc(F)cc1`, the Kb was 0.00562 nM. Consider `CCNC(=O)[C@@H]1CCCN1C(=O)[C@H](CCCN=C(N)N)NC(=O)[C@H](CC(C)C)NC(=O)[C@@H](Cc1ccc(O)cc1)NC(=O)[C@H](Cc1ccc(O)cc1)NC(=O)[C@H](CO)NC(=O)[C@@H](Cc1c[nH]c2ccccc12)NC(=O)CCc1ccc(F)cc1`, for which the Kb is 0.0316 nM. For `CCNC(=O)[C@@H]1CCCN1C(=O)[C@H](CCCN=C(N)N)NC(=O)[C@H](CC(C)C)NC(=O)[C@@H](Cc1c[nH]c2ccccc12)NC(=O)[C@H](Cc1ccc(O)cc1)NC(=O)[C@H](CO)NC(=O)[C@H](Cc1c[nH]c2ccccc12)NC(=O)Cc1ccc(O)cc1` (X1-WSY[dW]LRP-NHEt), the Kb was 44.7 nM. Turning to `CCNC(=O)[C@@H]1CCCN1C(=O)[C@H](CCCN=C(N)N)NC(=O)[C@H](CC(C)C)NC(=O)[C@@H](Cc1c[nH]c2ccccc12)NC(=O)[C@H](Cc1ccc(O)cc1)NC(=O)[C@H](CO)NC(=O)[C@H](Cc1c[nH]c2ccccc12)NC(=O)CCc1ccc(Cl)cc1`, the Kb was 0.126 nM. For the compound `CCNC(=O)[C@@H]1CCCN1C(=O)[C@H](CCCN=C(N)N)NC(=O)[C@H](CC(C)C)NC(=O)[C@@H](Cc1c[nH]c2ccccc12)NC(=O)[C@H](Cc1ccc(O)cc1)NC(=O)[C@H](CO)NC(=O)[C@@H](Cc1ccc(O)cc1)NC(=O)CCc1ccc(F)cc1`, the Kb was 0.219 nM. For the compound `CCNC(=O)[C@@H]1CCCN1C(=O)[C@H](CCCN=C(N)N)NC(=O)[C@H](CC(C)C)NC(=O)[C@@H](Cc1c[nH]c2ccccc12)NC(=O)[C@H](Cc1ccc(O)cc1)NC(=O)[C@H](CO)NC(=O)[C@H](Cc1c[nH]c2ccccc12)NC(=O)CCc1ccc(OC)cc1`, the Kb is 2.4 nM. As to `CCNC(=O)[C@@H]1CCCN1C(=O)[C@H](CCCN=C(N)N)NC(=O)[C@H](CC(C)C)NC(=O)[C@@H](CCCCNC(=O)c1cccnc1)NC(=O)[C@H](Cc1ccc(O)cc1)N(C)C(=O)[C@H](CO)NC(=O)[C@@H](Cc1c[nH]c2ccccc12)NC(=O)CCc1ccc(F)cc1`, the Kb is 0.0347 nM.

For the compound `CCNC(=O)[C@@H]1CCCN1C(=O)[C@H](CCCN=C(N)N)NC(=O)[C@H](CC(C)C)NC(=O)[C@@H](Cc1c[nH]c2ccccc12)NC(=O)[C@H](Cc1ccc(O)cc1)NC(=O)[C@H](CO)NC(=O)[C@H](Cc1c[nH]c2ccccc12)NC(=O)CCc1cccc(F)c1`, the Kb is 0.891 nM. On to `CCNC(=O)[C@@H]1CCCN1C(=O)[C@H](CCCN=C(N)N)NC(=O)[C@H](CC(C)C)NC(=O)[C@@H](Cc1ccc(O)cc1)NC(=O)[C@H](Cc1ccc(O)cc1)NC(=O)[C@H](CO)NC(=O)[C@H](Cc1c[nH]c2ccccc12)NC(=O)CCc1ccc(F)cc1`, for which the Kb is 12.6 nM. With `CCNC(=O)[C@@H]1CCCN1C(=O)[C@H](CCCN=C(N)N)NC(=O)[C@H](CC(C)C)NC(=O)[C@@H](Cc1c[nH]c2ccccc12)NC(=O)[C@H](Cc1ccc(O)cc1)NC(=O)[C@H](CO)NC(=O)[C@@H](Cc1c[nH]c2ccccc12)NC(=O)CCc1ccc(F)cc1`, the Kb was 0.0389 nM.

For the compound `CCNC(=O)[C@@H]1CCCN1C(=O)[C@H](CCCN=C(N)N)NC(=O)[C@H](CC(C)C)NC(=O)[C@@H](Cc1c[nH]c2ccccc12)NC(=O)[C@H](Cc1ccc(O)cc1)N(C)C(=O)[C@H](CO)NC(=O)[C@@H](Cc1cccc2ccccc12)NC(=O)CCc1ccc(Br)cc1`, the Kb was 0.00631 nM. Consider `CCNC(=O)[C@@H]1CCCN1C(=O)[C@H](CCCN=C(N)N)NC(=O)[C@H](CC(C)C)NC(=O)[C@@H](Cc1c[nH]c2ccccc12)NC(=O)[C@H](Cc1ccc(O)cc1)NC(=O)[C@@H]1CCCN1C(=O)[C@@H](Cc1c[nH]c2ccccc12)NC(=O)CCc1ccc(F)cc1`, for which the Kb was 21.4 nM. As for `CCNC(=O)[C@@H]1CCCN1C(=O)[C@H](CCCN=C(N)N)NC(=O)[C@H](CC(C)C)NC(=O)[C@@H](CCCCNC(=O)c1cccnc1)NC(=O)[C@H](Cc1ccc(O)cc1)NC(=O)[C@H](CO)NC(=O)[C@@H](Cc1c[nH]c2ccccc12)NC(=O)CCc1ccc(F)cc1`, the figure is 0.0955 nM; as for `CCNC(=O)[C@@H]1CCCN1C(=O)[C@H](CCCN=C(N)N)NC(=O)[C@H](CC(C)C)NC(=O)[C@@H](CCCCNC(=O)c1cccnc1)NC(=O)[C@H](Cc1ccc(O)cc1)NC(=O)[C@H](CO)NC(=O)[C@H](Cc1c[nH]c2ccccc12)NC(=O)CCc1ccc(F)cc1`, 20.9 nM. Turning to `CCNC(=O)[C@@H]1CCCN1C(=O)[C@H](CCCN=C(N)N)NC(=O)[C@H](CC(C)C)NC(=O)[C@@H](Cc1c[nH]c2ccccc12)NC(=O)[C@H](Cc1ccc(O)cc1)NC(=O)[C@H](CO)NC(=O)[C@@H](Cc1ccc(Cl)cc1)NC(=O)CCc1ccc(F)cc1`, the Kb is 0.0178 nM. `CC(C)C[C@H](NC(=O)[C@@H](CCCCNC(=O)c1cccnc1)NC(=O)[C@H](Cc1ccc(O)cc1)N(C)C(=O)[C@H](CO)NC(=O)[C@@H](Cc1cccc2ccccc12)NC(=O)CCc1ccc(F)cc1)C(=O)N[C@@H](CCCCNC(C)C)C(=O)N1CCC[C@H]1C(N)=O`: the Kb was 0.00692 nM.

As for `CCNC(=O)[C@@H]1CCCN1C(=O)[C@H](CCCN=C(N)N)NC(=O)[C@H](CC(C)C)NC(=O)[C@@H](CCCCNC(=O)c1cccnc1)NC(=O)[C@H](Cc1ccc(O)cc1)N(C)C(=O)[C@H](CO)NC(=O)[C@@H](Cc1c[nH]c2ccccc12)NC(=O)CCc1ccc(Cl)cc1`, the Kb is 0.0158 nM.

Consider `CCNC(=O)[C@@H]1CCCN1C(=O)[C@H](CCCN=C(N)N)NC(=O)[C@H](CC(C)C)NC(=O)[C@@H](Cc1c[nH]c2ccccc12)NC(=O)[C@H](Cc1ccc(O)cc1)NC(=O)[C@H](CO)NC(=O)[C@H](Cc1c[nH]c2ccccc12)NC(=O)Cc1ccc(Cl)cc1`, for which the Kb is 5.5 nM. As for `CCNC(=O)[C@@H]1CCCN1C(=O)[C@H](CCCN=C(N)N)NC(=O)[C@H](CC(C)C)NC(=O)[C@@H](Cc1c[nH]c2ccccc12)NC(=O)[C@H](Cc1ccc(O)cc1)NC(=O)[C@H](CO)NC(=O)[C@@H](Cc1ccc(O)cc1)NC(=O)CCc1ccc(Cl)cc1` ({Propanoyl(3-(4-Cl-Ph))}-[dY]SY[dW]LRP-NHEt), the figure is 0.0832 nM; as for `CCNC(=O)[C@@H]1CCCN1C(=O)[C@H](CCCN=C(N)N)NC(=O)[C@H](CC(C)C)NC(=O)[C@@H](Cc1c[nH]c2ccccc12)NC(=O)[C@H](Cc1ccc(O)cc1)N(C)C(=O)[C@H](CO)NC(=O)[C@@H](Cc1c[nH]c2ccccc12)NC(=O)CCc1ccc(F)cc1F`, 0.01 nM. On to `CCNC(=O)[C@@H]1CCCN1C(=O)[C@H](CCCN=C(N)N)NC(=O)[C@H](CC(C)C)NC(=O)[C@@H](Cc1ccc(Cl)cc1)NC(=O)[C@H](Cc1ccc(O)cc1)NC(=O)[C@H](CO)NC(=O)[C@H](Cc1c[nH]c2ccccc12)NC(=O)CCc1ccc(F)cc1`, for which the Kb was 0.00891 nM. `CCNC(=O)[C@@H]1CCCN1C(=O)[C@H](CCCN=C(N)N)NC(=O)[C@H](CC(C)C)NC(=O)[C@@H](Cc1c[nH]c2ccccc12)NC(=O)[C@H](Cc1ccc(O)cc1)NC(=O)[C@H](CO)NC(=O)[C@H](Cc1c[nH]c2ccccc12)NC(=O)CCc1ccc(O)cc1` (Desaminotyrosyl-WSY[dW]LRP-NHEt): the Kb was 15.5 nM. For the compound `CCNC(=O)[C@@H]1CCCN1C(=O)[C@H](CCCN=C(N)N)NC(=O)[C@H](CC(C)C)NC(=O)[C@@H](Cc1c[nH]c2ccccc12)NC(=O)[C@H](Cc1ccc(O)cc1)NC(=O)[C@H](CO)NC(=O)[C@@H](Cc1c[nH]c2ccccc12)NC(=O)Cc1ccc(C(F)(F)F)cc1`, the Kb was 2.63 nM. Regarding `CCNC(=O)[C@@H]1CCCN1C(=O)[C@H](CCCCNC(C)C)NC(=O)[C@H](CC(C)C)NC(=O)[C@@H](CCCCNC(=O)c1cccnc1)NC(=O)[C@H](Cc1ccc(O)cc1)N(C)C(=O)[C@H](CO)NC(=O)[C@@H](Cc1cccc2ccccc12)NC(=O)CCc1ccc(F)cc1`, the Kb is 0.00372 nM. Turning to `CCNC(=O)[C@@H]1CCCN1C(=O)[C@H](CCCN=C(N)N)NC(=O)[C@H](CC(C)C)NC(=O)[C@@H](Cc1c[nH]c2ccccc12)NC(=O)[C@H](Cc1ccc(O)cc1)NC(=O)[C@H](CO)NC(=O)[C@@H](Cc1c[nH]c2ccccc12)NC(=O)CCc1ccc(F)cc1F`, the Kb is 0.0141 nM. On to `CCNC(=O)[C@@H]1CCCN1C(=O)[C@H](CCCN=C(N)N)NC(=O)[C@H](CC(C)C)NC(=O)[C@@H](Cc1c[nH]c2ccccc12)NC(=O)[C@H](Cc1ccc(O)cc1)NC(=O)[C@H](CO)NC(=O)[C@H](Cc1cccc2ccccc12)NC(=O)CCc1ccc(F)cc1`, for which the Kb is 0.00501 nM. For `CCNC(=O)[C@@H]1CCCN1C(=O)[C@H](CCCN=C(N)N)NC(=O)[C@H](CC(C)C)NC(=O)[C@@H](Cc1c[nH]c2ccccc12)NC(=O)[C@H](Cc1ccc(O)cc1)NC(=O)[C@H](CO)NC(=O)[C@@H](Cc1c[nH]c2ccccc12)NC(=O)CCc1ccc(Cl)cc1`, the Kb is 0.166 nM. As for `CCNC(=O)[C@@H]1CCCN1C(=O)[C@H](CCCN=C(N)N)NC(=O)[C@H](CC(C)C)NC(=O)[C@@H](Cc1c[nH]c2ccccc12)NC(=O)[C@H](Cc1ccc(O)cc1)NC(=O)[C@H](CO)NC(=O)[C@H](Cc1c[nH]c2ccccc12)NC(=O)c1cc2ccccc2[nH]1`, the Kb was 17.8 nM. As for `CCNC(=O)[C@@H]1CCCN1C(=O)[C@H](CCCN=C(N)N)NC(=O)[C@H](CC(C)C)NC(=O)[C@@H](Cc1c[nH]c2ccccc12)NC(=O)[C@H](Cc1ccc(O)cc1)NC(=O)[C@H](CO)NC(=O)[C@@H](Cc1c[nH]c2ccccc12)NC(=O)CCc1ccc(F)c(F)c1`, the Kb was 0.0355 nM.

In the case of `CCNC(=O)[C@@H]1CCCN1C(=O)[C@H](CCCN=C(N)N)NC(=O)[C@H](CC(C)C)NC(=O)[C@@H](Cc1c[nH]c2ccccc12)NC(=O)[C@H](Cc1ccc(O)cc1)NC(=O)[C@H](CO)NC(=O)[C@H](Cc1c[nH]c2ccccc12)NC(=O)Cc1ccccc1`, the Kb was 5.5 nM. As for `CCNC(=O)[C@@H]1CCCN1C(=O)[C@H](CCCN=C(N)N)NC(=O)[C@H](CC(C)C)NC(=O)[C@@H](CCCCNC(=O)c1cccnc1)NC(=O)[C@H](Cc1ccc(O)cc1)N(C)C(=O)[C@H](CO)NC(=O)[C@@H](Cc1c[nH]c2ccccc12)NC(=O)CCc1cccc(F)c1`, the Kb was 0.0871 nM.
